Columns and labels:
[1] = melting temperature; fluorescence melt of hairpins on a sequencing array, two-state fit, raised by 9.35 °C to match UV melts; settings: sodium 0.088 M
Summary of the method: (§1)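 Two-state fits, bootstrapped, provided melting temperature and folding enthalpy from Cy3 fluorescence normalised to pre-quench Cy3 and to control constructs. Library hairpins with annealed Cy3 and quencher oligos were imaged on a sequenced MiSeq flow cell in 50 mM Na-HEPES pH 8.0, 25 mM NaCl, at 2.5 °C intervals up to 60 °C. Four replicates were combined with inverse-variance weighting. A 9.35 °C upward shift was applied to fitted temperatures to match UV melts.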

[2] = folding enthalpy; higher = less favourable; fluorescence melt of hairpins on a sequencing array, two-state fit; settings: sodium 0.088 M
Summary of the method: as §1

Work on GGACGTGGAAACACGCCC ((.((((....)))).)) yielded a Tm [1] of 53 °C and a folding enthalpy [2] of -35.7 kcal/mol.

For CGAGCGGAAACGCCTCG ((((((....))).))), the Tm [1] was 52.3 °C and the folding enthalpy [2] was -29.6 kcal/mol.

Work on GCGTAGCGAAAGCTTCGC (((.(((....))).))) yielded a Tm [1] of 55 °C and a folding enthalpy [2] of -36.2 kcal/mol.

For GAAATAGCGAAAGCTTTC (((..(((....)))))), the Tm [1] was 28.6 °C and the folding enthalpy [2] was -11.8 kcal/mol.

GGTAATCCGAAAGGAACC (((..(((....)))))) gave a Tm [1] of 26 °C and a folding enthalpy [2] of -19.7 kcal/mol.

For GTCCACGAAAGTGCAGAC ((((((....)))..))), the Tm [1] was 36.2 °C and the folding enthalpy [2] was -16.5 kcal/mol.

GCTTAGCGAAAGCCACGC ((.(.((....)).).)) showed a Tm [1] of 22.5 °C and a folding enthalpy [2] of -8.56 kcal/mol.

GTGGAAGGAAACTCCCAC ((((.((....)).)))) gave a Tm [1] of 38.6 °C and a folding enthalpy [2] of -36.2 kcal/mol.

GCTCAGCGAAAGCCGTGC ((.(.((....)).).)) showed a Tm [1] of 42.4 °C and a folding enthalpy [2] of -12.3 kcal/mol.

In the case of GATCAGTAGACTGATC ((((((....)))))), the Tm [1] is reported as 51.5 °C and the folding enthalpy [2] is reported as -40.7 kcal/mol.

GCTTGTGGAAACACAAGC (((((((....))))))) showed a Tm [1] of 63.9 °C and a folding enthalpy [2] of -39.9 kcal/mol.

GGTTACGAAAGTATGACC ((((((....)))..))) gave a Tm [1] of 30.4 °C and a folding enthalpy [2] of -15.1 kcal/mol.

With GATCATGGCGATGATC ((((((....)))))) the Tm [1] was 51.5 °C and the folding enthalpy [2] was -49.1 kcal/mol.

GTGAAAGGAAACTTTTAC ((.((((....)))).)) gave a Tm [1] of 31.3 °C and a folding enthalpy [2] of -22.9 kcal/mol.

With GAAGTGGGAAACTGCTTC ((((..(....)..)))) the Tm [1] was 39.6 °C and the folding enthalpy [2] was -26.1 kcal/mol.

With GACGGCACGAAAGTGGTC (((..(((....)))))) the Tm [1] was 34.5 °C and the folding enthalpy [2] was -14.6 kcal/mol.

In the case of GATAGCGAAAGCTTGATC ((((((....)))..))), the Tm [1] is reported as 25.1 °C and the folding enthalpy [2] is reported as -8.2 kcal/mol.

GTATGTGGAAACATGTAC (((..((....))..))) showed a Tm [1] of 30.9 °C and a folding enthalpy [2] of -16.4 kcal/mol.

In the case of GTGTGAGGAAACTCACAC (((((((....))))))), the Tm [1] is reported as 63.4 °C and the folding enthalpy [2] is reported as -49.1 kcal/mol.

With GATCCGACCCCGGATC ((((((....)))))) the Tm [1] was 54.4 °C and the folding enthalpy [2] was -42.1 kcal/mol.

With GCGATGCGAAAGCGACGC (((..((....))..))) the Tm [1] was 65.7 °C and the folding enthalpy [2] was -29.5 kcal/mol.

GATCTTATAAAGATC ((((((...)))))) showed a Tm [1] of 44 °C and a folding enthalpy [2] of -29.4 kcal/mol.

For GTGGTGACGAAAGTCCAC (((..(((....)))))), the Tm [1] was 45.6 °C and the folding enthalpy [2] was -19 kcal/mol.

With GAAACCGAAAGGTGCTTC ((((((....)))..))) the Tm [1] was 43.5 °C and the folding enthalpy [2] was -19.4 kcal/mol.

Work on GCGGTAGGAAACCACCGC (((((.(....).))))) yielded a Tm [1] of 57.3 °C and a folding enthalpy [2] of -36.8 kcal/mol.

GCCTTAGGAAACTAGGGC (((.(((....))).))) showed a Tm [1] of 45.5 °C and a folding enthalpy [2] of -34.3 kcal/mol.

Sequence CGACCGGAAACGGAGTCG ((((((....)))..))) has a Tm [1] of 45.4 °C and a folding enthalpy [2] of -27.2 kcal/mol.

Work on GGGTTCGAAAGAAACCC ((((((....))).))) yielded a Tm [1] of 54.4 °C and a folding enthalpy [2] of -34.7 kcal/mol.

Sequence GCTTCTGGAAACAGGAGC (((.(((....))).))) has a Tm [1] of 50.5 °C and a folding enthalpy [2] of -37.5 kcal/mol.

For GCCGTGGGAAACCGTGGC (((..((....))..))), the Tm [1] was 47.4 °C and the folding enthalpy [2] was -28.2 kcal/mol.

GGCGAAGCGAAAGCTGCC (((..(((....)))))) gave a Tm [1] of 52.8 °C and a folding enthalpy [2] of -17.7 kcal/mol.

With GGATTGCGAAAGCAGTCC (((.(((....))).))) the Tm [1] was 60.2 °C and the folding enthalpy [2] was -38.5 kcal/mol.

GCGGAACGAAAGTTTCGC (((.(((....))).))) gave a Tm [1] of 64.8 °C and a folding enthalpy [2] of -51.9 kcal/mol.

Sequence AGACTGAAAAGTCT (((((....))))) has a Tm [1] of 46 °C and a folding enthalpy [2] of -16.9 kcal/mol.

Sequence GATCGTCAGAACGATC ((((((....)))))) has a Tm [1] of 55.1 °C and a folding enthalpy [2] of -35.2 kcal/mol.

In the case of GGTCGCGGAAACGCGGTC (..((((....))))..), the Tm [1] is reported as 47.4 °C and the folding enthalpy [2] is reported as -13.2 kcal/mol.

GGAGCTGGAAACAACTCC ((((.((....)).)))) showed a Tm [1] of 42.6 °C and a folding enthalpy [2] of -31.2 kcal/mol.

Sequence GCTACGCGAAAGCGAGGC ((..(((....)))..)) has a Tm [1] of 53.3 °C and a folding enthalpy [2] of -15.1 kcal/mol.

In the case of GCAATCCGAAAGGAATGC (((.(((....))).))), the Tm [1] is reported as 54.5 °C and the folding enthalpy [2] is reported as -34.5 kcal/mol.

Sequence GAACATCCGAAAGGATTC (((..(((....)))))) has a Tm [1] of 26.3 °C and a folding enthalpy [2] of -11.7 kcal/mol.

With GTCTACGAAAGTAAAGAC ((((((....)))..))) the Tm [1] was 37.3 °C and the folding enthalpy [2] was -23.8 kcal/mol.

In the case of GATCCATGCGTGGATC ((((((....)))))), the Tm [1] is reported as 56.8 °C and the folding enthalpy [2] is reported as -35.8 kcal/mol.

With GCGGCCAGCCGC ((((....)))) the Tm [1] was 67.3 °C and the folding enthalpy [2] was -20.5 kcal/mol.

Sequence GGAAAAGCGAAAGCTTCC (((..(((....)))))) has a Tm [1] of 40.5 °C and a folding enthalpy [2] of -15.1 kcal/mol.

Sequence GTGTACGAAAGTATCAC ((((((....))).))) has a Tm [1] of 43.6 °C and a folding enthalpy [2] of -22.8 kcal/mol.

In the case of GGTTAACGAAAGTTACC (((.(((....)))))), the Tm [1] is reported as 43.9 °C and the folding enthalpy [2] is reported as -21.9 kcal/mol.
